In brackets after ≈: the same amount, converted by molar mass. Blank lines part the entries; values can stand above or below the molecule they belong to. Activity calls are given as the source filed them. No cut-off for these calls is given here.
Key:
[1] = test system: Candida albicans; test: In vitro antimicrobial activity against Candida albicans ATCC 10231, tested at 100-0.1 ug/mL; assay type: functional
How it was run: (§1)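 Agar dilution/streak method; MIC (μg/mL) read as lowest concentration inhibiting growth. Each organism was streaked on agar plates holding serial dilutions of test agent over the range given in the line. "i" means no inhibition at the top concentration tested.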

[2] = species on record: Homo sapiens; test: In vitro cytotoxic activity against, human lymphoblastic leukemia cell culture (CCRF-CEM); assay type: functional
[3] = test system: Klebsiella pneumoniae; test: In vitro antimicrobial activity against Klebsiella pneumoniae ATCC 10031,tested at 100-0.1 ug/mL; assay type: functional; how it was run: as §1
[4] = test system: L1210; test: In vitro cytotoxic activity against,L-1210 mouse lymphocytic leukemia cell culture (ATCC CCL-219); assay type: functional, cell-based
How it was run: (§2)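 L1210 (ATCC 219) cells: 1×10^4 cells per well seeded in DMEM with 5% bovine serum and grown 48 h at 37 °C under 5% CO2. Agent was added from a 10 mg/mL stock in 95% ethanol via 2× medium and incubated a further 48 h. The nonadherent cells were dispersed by pipetting, diluted in balanced salts solution and counted by hemocytometer or Coulter counter. IC50 is the dose giving 50% of control count.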

[5] = test system: Staphylococcus aureus; test: In vitro antimicrobial activity against, Staphylococcus aureus ATCC 13709,tested at 100-0.1 ug/mL; assay type: functional; how it was run: as §1
[6] = test system: B16; test: In vitro cytotoxic activity against,B-16 mouse melanoma (B-16); assay type: functional, cell-based
How it was run: (§3)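 B16 cells: 1×10^4 cells per well seeded in DMEM with 5% bovine serum and grown 48 h at 37 °C under 5% CO2. Agent was added from a 10 mg/mL stock in 95% ethanol via 2× medium and incubated a further 48 h. Cells were detached with 0.01% trypsin/0.1% EDTA in PBS for 5 min at 37 °C and counted. IC50 is the dose giving 50% of control cell count, taken from count versus concentration plots.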

[7] = test system: Mycolicibacterium smegmatis; test: In vitro antimicrobial activity against Mycobacterium smegmatis ATCC 607,tested at 100-0.1 ug/mL; assay type: functional; how it was run: as §1
[8] = test system: Candida albicans; test: In vitro antimicrobial activity against Candida albicans ATCC 10231, tested at 100-0.1 ug/mL; i=Inactive at highest concentration; assay type: functional, organism-based; how it was run: as §1
[9] = test system: Klebsiella pneumoniae; test: In vitro antimicrobial activity against,Klebsiella pneumoniae ATCC 10031 tested at 100-0.1 ug/mL; i=Inactive at highest concentration; assay type: functional, organism-based; how it was run: as §1
[10] = test system: Mycolicibacterium smegmatis; test: In vitro antimicrobial activity against Mycobacterium smegmatis ATCC 607 tested at 100-0.1 ug/mL; i=Inactive at highest concentration; assay type: functional, organism-based; how it was run: as §1
[11] = test system: Staphylococcus aureus; test: In vitro antimicrobial activity against, Staphylococcus aureus ATCC 13709 tested at 100-0.1 ug/mL; i=Inactive at highest concentration; assay type: functional, organism-based; how it was run: as §1
[12] = test system: Candida albicans; test: In vitro antimicrobial activity against Candida albicans ATCC 10231, tested at 50-0.1 ug/mL; i=Inactive at highest concentration; assay type: functional, organism-based; how it was run: as §1
[13] = test system: Klebsiella pneumoniae; test: In vitro antimicrobial activity against Klebsiella pneumoniae ATCC 10031,tested at 50-0.1 ug/mL; i=Inactive at highest concentration; assay type: functional, organism-based; how it was run: as §1
[14] = test system: Mycolicibacterium smegmatis; test: In vitro antimicrobial activity against Mycobacterium smegmatis ATCC 607,tested at 50-0.1 ug/mL; assay type: functional; how it was run: as §1
[15] = test system: Staphylococcus aureus; test: In vitro antimicrobial activity against, Staphylococcus aureus ATCC 13709,tested at 50-0.1 ug/mL;; assay type: functional; how it was run: as §1
[16] = test system: Staphylococcus aureus; test: In vitro antimicrobial activity against, Staphylococcus aureus ATCC 13709,tested at 50-0.1 ug/mL; assay type: functional; how it was run: as §1
[17] = test system: Klebsiella pneumoniae; test: In vitro antimicrobial activity against Klebsiella pneumoniae ATCC 10031,tested at 100-0.1 ug/mL; Inactive at highest concentration; assay type: functional, organism-based; how it was run: as §1
[18] = test system: B16; test: In vitro cytotoxic activity against B-16 mouse melanoma (B-16); assay type: functional, cell-based; how it was run: as §3
[19] = test system: Candida albicans; test: In vitro antimicrobial activity against Candida albicans ATCC 10231 tested at 25-0.1 ug/mL; i=Inactive at highest concentration; assay type: functional, organism-based; how it was run: as §1
[20] = test system: Klebsiella pneumoniae; test: In vitro antimicrobial activity against Klebsiella pneumoniae ATCC 10031 tested at 25-0.1 ug/mL; i=Inactive at highest concentration; assay type: functional, organism-based; how it was run: as §1
[21] = test system: L1210; test: In vitro cytotoxic activity against L-1210 mouse lymphocytic leukemia cell culture (ATCC CCL-219); assay type: functional, cell-based; how it was run: as §2
[22] = test system: Mycolicibacterium smegmatis; test: In vitro antimicrobial activity against Mycobacterium smegmatis ATCC 607 tested at 25-0.1 ug/mL; assay type: functional; how it was run: as §1
[23] = test system: Staphylococcus aureus; test: In vitro antimicrobial activity against, Staphylococcus aureus ATCC 13709 tested at 25-0.1 ug/mL; assay type: functional
How it was run: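 Agar-dilution/streak assay giving the MIC in μg/mL, run against S. aureus ATCC 13709 within a seven-organism panel.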

[24] = test system: Klebsiella pneumoniae; test: In vitro antimicrobial activity against Klebsiella pneumoniae ATCC 10031,tested at 100-0.1 ug/mL; i=Inactive at highest concentration; assay type: functional, organism-based; how it was run: as §1
[25] = test system: Staphylococcus aureus; test: In vitro antimicrobial activity against Staphylococcus aureus ATCC 13709,tested at 100-0.1 ug/mL; assay type: functional; how it was run: as §1
[26] = test system: Mycolicibacterium smegmatis; test: In vitro antimicrobial activity against Mycobacterium smegmatis ATCC 607,tested at 100-0.1 ug/mL; i=Inactive at highest concentration; assay type: functional, organism-based; how it was run: as §1
[27] = test system: Staphylococcus aureus; test: In vitro antimicrobial activity against, Staphylococcus aureus ATCC 13709,tested at 100-0.1 ug/mL; i=Inactive at highest concentration; assay type: functional, organism-based; how it was run: as §1
[28] = test system: Candida albicans; test: In vitro antimicrobial activity against Candida albicans ATCC 10231, tested at 25-0.1 ug/mL; i=Inactive at highest concentration; assay type: functional, organism-based; how it was run: as §1
[29] = test system: Klebsiella pneumoniae; test: In vitro antimicrobial activity against Klebsiella pneumoniae ATCC 10031,tested at 25-0.1 ug/mL; i=Inactive at highest concentration; assay type: functional, organism-based; how it was run: as §1
[30] = test system: Mycolicibacterium smegmatis; test: In vitro antimicrobial activity against Mycobacterium smegmatis ATCC 607,tested at 25-0.1 ug/mL; assay type: functional; how it was run: as §1
[31] = test system: Staphylococcus aureus; test: In vitro antimicrobial activity against, Staphylococcus aureus ATCC 13709,tested at 25-0.1 ug/mL; assay type: functional; how it was run: as §1

MIC [1]: 12.5 mg/L | MIC [3]: 25 mg/L | MIC [5]: 1.56 mg/L | MIC [7]: 1.56 mg/L
SMILES: COc1cc2c(cc1C[N+](C)(C)CSc1ccccc1)-c1ccccc1CC2.[Br-]
IC50 [2]: 1.4 mg/L | IC50 [4]: 3.7 mg/L | IC50 [6]: 0.5 mg/L

MIC [8]: inactive | MIC [9]: inactive | MIC [10]: inactive | MIC [11]: inactive
SMILES: C=Cc1c(C)c(OC)cc2c1-c1ccc(OC)c(C)c1CC2

MIC [12]: inactive | MIC [13]: inactive | MIC [14]: 25 mg/L (≈ 93.2 µM) | MIC [15]: 50 mg/L (≈ 186 µM)
SMILES: COC(=O)c1cc2c(cc1OC)CCc1ccccc1-2

MIC [12]: inactive | MIC [13]: inactive | MIC [14]: 3.12 mg/L (≈ 13.1 µM) | MIC [16]: 25 mg/L (≈ 105 µM)
SMILES: CCc1cc2c(cc1OC)-c1ccccc1CC2

MIC [1]: 6.25 mg/L (≈ 29.7 µM) | MIC [17]: inactive | MIC [5]: 25 mg/L (≈ 119 µM) | MIC [7]: 3.12 mg/L (≈ 14.8 µM)
SMILES: Cc1cc2c(cc1O)CCc1ccccc1-2
IC50 [4]: 24.5 mg/L (≈ 117 µM) | IC50 [6]: 27.5 mg/L (≈ 131 µM)

MIC [1]: 3.12 mg/L | MIC [3]: 12.5 mg/L | MIC [5]: 1.56 mg/L | MIC [7]: 1.56 mg/L
SMILES: COc1cc2c(cc1C[N+](C)(C)CSc1ccccc1)-c1ccc(OC)c(C)c1CC2.[Br-]
IC50 [2]: 0.9 mg/L | IC50 [4]: 1.3 mg/L | IC50 [6]: 0.3 mg/L

SMILES: C=Cc1c(C)c(O)cc2c1-c1ccc(O)c(C)c1CC2
IC50 [18]: 12.5 mg/L (≈ 46.9 µM) | MIC [19]: inactive | MIC [20]: inactive | IC50 [21]: 13.8 mg/L (≈ 51.8 µM) | MIC [22]: 12.5 mg/L (≈ 46.9 µM) | MIC [23]: 25 mg/L (≈ 93.9 µM)

MIC [1]: 100 mg/L | MIC [24]: inactive | MIC [25]: 50 mg/L | MIC [7]: 50 mg/L
SMILES: COc1ccccc1C[N+](C)(C)CSc1ccccc1.[Br-]

MIC [8]: inactive | MIC [24]: inactive | MIC [26]: inactive | MIC [27]: inactive
SMILES: COc1cc2c(cc1C)-c1ccc(OC)c(C)c1CC2

MIC [28]: inactive | MIC [29]: inactive | MIC [30]: 3.12 mg/L | MIC [31]: 6.25 mg/L
SMILES: COc1cc2c(cc1C[N+](C)(C)CSc1ccccc1)CCc1ccccc1-2.[Br-]

MIC [1]: 100 mg/L (≈ 446 µM) | MIC [24]: inactive | MIC [27]: inactive | MIC [7]: 25 mg/L (≈ 111 µM)
SMILES: COc1cc2c(cc1C)-c1ccccc1CC2

MIC [12]: inactive | MIC [13]: inactive | MIC [14]: 25 mg/L | MIC [16]: 25 mg/L
SMILES: CC[N+](CC)(CC)Cc1cc2c(cc1OC)CCc1ccccc1-2.[Br-]

MIC [1]: 50 mg/L (≈ 208 µM) | MIC [3]: 50 mg/L (≈ 208 µM) | MIC [5]: 12.5 mg/L (≈ 52 µM) | MIC [7]: 6.25 mg/L (≈ 26 µM)
SMILES: Cc1cc2c(cc1O)CCc1c-2ccc(O)c1C
IC50 [2]: 9.3 mg/L (≈ 38.7 µM) | IC50 [4]: 10.2 mg/L (≈ 42.4 µM) | IC50 [6]: 17.5 mg/L (≈ 72.8 µM)

Reference: ChEMBL document CHEMBL1122829, “Antimicrobial and cytotoxic properties of 9,10-dihydrophenanthrenes: structure-activity studies on juncusol” (J Med Chem, 1985)
